Screening data: PubChem BioAssay, several laboratories
NR2E3 ag-1 – NR2E3 agonists in two-hybrid cells, primary screen, cell-based, luminescence, CHO-S, Gal4-NCOR/VP16-NR2E3; Photoreceptor-specific nuclear receptor (Homo sapiens), Q9Y5X4; luciferase; inhibition of corepressor binding, % at 3.98 µM; 0.35% of 360,000 active; AID 602229, 2012;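 active = inhibition above the mean of all tested compounds plus 3 SD, cut at about 70% in these data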;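 also: 0% = DMSO with NR2E3 transfected cells and 100% = cells lacking NR2E3 construct; higher means lower luciferase signal from less NR2E3 corepressor binding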
NR2E3 ag-2 – inhibitors of NR2E3-RetCOR corepressor binding, primary screen, NR2E3 agonist project, biochemical, TR-FRET, GST-NR2E3, biotin-RetCOR | Photoreceptor-specific nuclear receptor (Homo sapiens), Q9Y5X4 | 1536-well | inhibition of corepressor binding, % at 4.78 µM | 0.12% of 320,000 active | AID 2300, 2010;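 active = percent inhibition above the cutoff of mean plus 3 SD of all tested compounds, set per screening campaign, cut at about 20% in these data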;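 also: 0% = DMSO wells and 100% = biotin wells as full block of FRET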
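system = GST-tagged NR2E3 plus biotinylated RetCOR corepressor | input = 1.35 nM GST-NR2E3 | also added = 7 nM biotin-RetCOR | schedule = 5 h incubation at 4 °C | measured by = TR-FRET with europium anti-GST and streptavidin-D2, 340 nm excitation | read-out = percent loss of FRET ratio relative to control wells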
PG9 binder – binders of HIV-1 gp120 antibody PG9, primary screen, biochemical, TR-FRET. HIV-1 gp120 / PG9 antibody interaction. TR-FRET gp120-PG9 antibody binding. inhibition, % at 6.7 µM. 0.43% of 360,000 active. AID 624416, 2012; in the data active = inhibition above about 8.5%
Rev-erbA mod – modulators of Rev-erb alpha DNA binding, primary screen, biochemical, FITC-DNA, fluorescence polarization, uHTS; Rev-erbα–FITC-DNA binding, 90 min; activity, % at 10 µM; 0.79% of 370,000 active; AID 1259318, 2017;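 active = activity above about 14%, limit read from the data; passing the limit was not always enough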;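 also: 0% = DMSO wells with 35 nM protein and 100% = DMSO wells with 750 nM protein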
Target sequence (P20393 whole entry, looked up): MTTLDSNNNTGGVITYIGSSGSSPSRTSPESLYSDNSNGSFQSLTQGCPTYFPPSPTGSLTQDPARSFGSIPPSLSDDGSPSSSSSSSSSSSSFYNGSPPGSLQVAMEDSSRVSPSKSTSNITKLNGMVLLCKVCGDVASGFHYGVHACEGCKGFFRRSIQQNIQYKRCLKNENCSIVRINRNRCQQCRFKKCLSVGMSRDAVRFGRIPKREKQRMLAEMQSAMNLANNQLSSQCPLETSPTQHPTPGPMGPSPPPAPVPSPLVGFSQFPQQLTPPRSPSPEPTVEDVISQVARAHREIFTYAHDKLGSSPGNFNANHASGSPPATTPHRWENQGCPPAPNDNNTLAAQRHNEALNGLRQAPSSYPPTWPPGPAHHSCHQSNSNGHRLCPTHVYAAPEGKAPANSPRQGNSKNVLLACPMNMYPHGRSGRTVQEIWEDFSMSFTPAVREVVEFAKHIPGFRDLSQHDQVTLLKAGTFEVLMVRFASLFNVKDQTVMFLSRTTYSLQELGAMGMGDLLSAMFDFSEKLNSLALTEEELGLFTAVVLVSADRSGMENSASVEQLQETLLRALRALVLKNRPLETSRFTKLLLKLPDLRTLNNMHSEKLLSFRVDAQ
NR2E3 ag conf – NR2E3 agonist confirmation in cells, cell-based, luminescence, CHO-S two-hybrid | AID 624378, 2012 | inhibition, % at 3.98 µM | shares compounds with NR2E3 ag-1 | 51% of 2,300 active | CHO-S mammalian two-hybrid NR2E3-NCOR, luciferase luminescence;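 active = average inhibition above a cutoff equal to the mean inhibition of all tested compounds plus one SD, cut at about 70% in these data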;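 also: 0% = DMSO in NR2E3 cells and 100% = DMSO in cells lacking NR2E3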
GAL4-VP16 luc – GAL4-VP16 reporter modulators, confirmation, counter-screen for NR2E3 agonist project, cell-based, luminescence, CHO-S, high throughput; shares compounds with NR2E3 ag-1; 29% of 2,300 active; inhibition, % at 3.98 µM; CHO-S GAL4-VP16 luciferase reporter;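 active = mean inhibition above a cutoff equal to the average over all tested compounds plus one standard deviation, cut at about 70% in these data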;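 also: luciferase from a UAS reporter driven by GAL4-VP16 transactivation; 0% = DMSO with VP16-transfected cells and 100% = DMSO with cells lacking VP16; higher means less reporter light so more repression of VP16 activity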
The depositor's hits bear a star; . = no result shown. Most compounds without a hit are left out; they make up all but 1.5% or so of the library.

SMILES | NR2E3 ag-1 | NR2E3 ag-2 | PG9 binder | Rev-erbA mod | NR2E3 ag conf | GAL4-VP16 luc
Cc1cccc(C(=O)Nc2c(-c3ccc(C(F)(F)F)cc3)nc3ncccn23)c1 | . | . | . | 0.2 | . | .
CC(C)C[C@H](NC(C)(C)C(=O)NC1CCCCC1)C(=O)NCCc1c[nH]c2ccccc12 | . | . | . | 3.8 | . | .
O=C(Nc1cccc([N+](=O)[O-])c1)c1cc2ccccc2cc1O | 84.8* | 5.6 | -2.1 | -2.2 | 98.7* | 69.5
CC1CCCN(c2ncnc3c2cnn3-c2ccc(Cl)cc2)C1 (stereo not given) | 91.9* | 1.1 | 1.2 | -0.4 | 82.8* | 69.3
CCC1(CC)C(=O)C(C)(C)C(=O)OC1c1ccccn1 (stereo not given) | 91.7* | 0.0 | -1.6 | -1.8 | 19.0 | 14.8
NC(=O)C1CCN(c2ccnc(Cl)n2)CC1 | . | . | . | -3.2 | . | .
C=CCn1c(SCC(=O)c2ccc(Cl)cc2)nnc1-c1ccc2c(c1)OCO2 | -1.6 | 1.5 | -2.1 | -0.9 | . | .
CCCCC(CC)COC(=O)c1ccc(Nc2nc(Nc3ccc(C(=O)OCC(CC)CCCC)cc3)nc(Nc3ccc(C(=O)OCC(CC)CCCC)cc3)n2)cc1 (stereo not given) | . | . | . | 7.2 | . | .
CCCC1CCC2(CCCN2CCOC(=S)Nc2cccc(Cl)c2)CC1 (stereo not given) | . | . | . | -1.4 | . | .
CCc1[nH]nc(C(=O)N2CCCC(C(=O)c3cccc(C(F)(F)F)c3)C2)c1C (stereo not given) | 49.0 | -3.9 | -2.9 | -4.8 | 19.9 | 31.3
FC(F)Sc1ccc(NC(=S)N2CCN(c3ccccn3)CC2)cc1 | 61.3 | . | -1.7 | 3.1 | 86.7* | 45.3
COC(=O)CNC(=O)CNC1(C(=O)NCCc2c[nH]c3ccccc23)CCCCC1 | . | . | . | -1.7 | . | .
COc1ccc(NC(=O)C2Cc3c(-c4cccc(F)c4)ccnc3O2)cc1OC (stereo not given) | 73.1* | . | -0.1 | 0.0 | 66.7 | 58.0
COC(=O)c1ccsc1NC(=O)c1ccc2c(c1)OCCO2 | -8.2 | 2.1 | -0.3 | 8.2 | . | .
Cc1ccc(NC(=O)Cn2c(=O)oc3cc(S(=O)(=O)N4CCC(C)CC4)ccc32)cc1C | 48.3 | -0.5 | 2.5 | -6.0 | 50.3 | 52.6
CC(C)(C)c1ccc(-c2n[nH]c(=S)n2C2CCCC2)cc1 | 64.8 | -1.4 | 0.0 | 0.8 | 71.7* | 61.0
COC(=O)C1=C(C)N(Cc2ccc(C(F)(F)F)cc2)C(=NCc2ccc(OC)cc2)NC1c1ccccc1C(F)(F)F (stereo not given) | . | . | 0.6 | -4.1 | . | .
COC(=O)[C@]12C[C@H](CC(=O)NCCC(C)C)C(=O)N(Cc3ccc4c(c3)OCO4)C1=C[C@H](C(C)C)O[C@@H]2C1CC1 | . | . | . | 2.9 | . | .
COc1ccc(CNCC(O)COc2cccc3c2OC(C)(C)C3)cc1 (stereo not given) | 50.6 | 2.9 | -0.6 | -2.7 | 46.4 | 60.7
CCOc1ccccc1NS(=O)(=O)c1ccc(-c2cnc(C3CC3)o2)cc1 | 59.6 | 1.7 | 0.1 | -2.3 | 11.4 | 6.3
Cn1nnnc1Sc1ncnc2scc(-c3ccccc3C(F)(F)F)c12 | 58.4 | 0.6 | -0.8 | 2.6 | 45.3 | 50.2
Cc1ccc(C(=O)NNC(=S)NC(=O)c2ccc(Cl)cc2Cl)cc1 | 54.3 | 2.1 | 3.0 | -0.6 | 47.6 | 29.3
CN(CC(=O)Nc1cccc(F)c1)C(=O)c1ccc(N2CCCCC2)c([N+](=O)[O-])c1 | 52.9 | 5.5 | -0.5 | 2.4 | 54.4 | 48.7
COc1cccc(NC(C(=O)Nc2cccc(C(C)=O)c2)c2ccccc2)c1 (stereo not given) | -1.9 | -2.0 | -2.0 | -0.4 | . | .
CNC(=O)OCc1nc(SSC(C)(C)C)n(C)c1COC(=O)NC | 55.4 | . | 0.5 | 4.4 | 27.8 | 12.2
NS(=O)(=O)c1ccc(CCNc2ncnc3sccc23)cc1 | 12.5 | 3.4 | 0.1 | 0.3 | . | .
Cc1nc2ccc(NS(=O)(=O)c3c(F)cc(F)cc3Br)cc2s1 | 74.7* | 1.7 | -0.7 | -0.8 | 71.6* | 61.6
Cc1cccc(-c2cccc3c4c([nH]c23)[C@@H]2C[C@H](N(C)C(=O)OCc3ccccc3)[C@H]([C@H](C)O)CN2CC4)c1 | . | . | . | -1.3 | . | .
COc1ccccc1OCC(=O)Nc1cccc(-c2nnc(-c3ccco3)o2)c1 | -57.0 | 3.0 | -0.5 | 6.4 | . | .
